HCV NS3 hel inh: blocks Hepatitis C virus NS3 helicase unwinding; actives 0.56% (n = 290,000); inhibition, % at 10.9 µM; NS3 helicase DNA unwinding, Cy5 molecular beacon fluorescence;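 active = inhibition above the mean of all tested compounds plus 3 SD, set per campaign, cut at about 35% in these data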
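System: HCV NS3 helicase fragment; control set: DMSO and thioflavine S; technique: Cy5 fluorescence at 0 and 60 min, beacon hairpin quenching; reagent: beacon DNA duplex substrate plus ATP; replicates: singlicate; schedule: 1 h reaction at 25 °C, ATP-initiated; medium: MOPS buffer pH 6.5 with MgCl2, DTT, Tween20, BSA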
HCV core dimer: HCV core protein dimerization inhibition | TR-FRET GST/Flag-core106 dimerization, 1536-well | inhibition, % at 5 µM | actives 0.33% (n = 300,000) | AID 1899;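 active = inhibition above the mean of all tested compounds plus 3 SD, set per screening campaign, cut at about 45% in these data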
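System – GST-tagged and Flag-tagged HCV core protein residues 1-106 · Repeats – one well for each compound · Technique – TR-FRET 671 and 617 nm emission · Doses – one concentration, 5 µM, in 0.5% DMSO · Times – 4 h, 22.5 °C incubation · Also added – Eu donor and XL665 acceptor anti-tag antibodies · Measure – percent inhibition of core106 dimerization signal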
M18AAP inhibitor: PfM18AAP enzyme inhibition; recombinant PfM18AAP, H-Glu-NHMec fluorogenic cleavage; inhibition, % at 7.35 µM; actives 1.2% (n = 290,000); AID 1822;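 active = inhibition above the campaign mean inhibition over all tested compounds plus 3 SD, cut at about 28% in these data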
ALR H2O2 inh: inhibitors of human sulfhydryl oxidase ALR; P55789; purified ALR, DTT oxidation, H2O2 HRP-luminol luminescence; inhibition, % (test concentration not listed); actives 3.8% (n = 290,000); AID 485317;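 active = mean replicate inhibition above about 79%, with every replicate also reaching it, limit read from the data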
Target sequence (P55789 whole entry, looked up): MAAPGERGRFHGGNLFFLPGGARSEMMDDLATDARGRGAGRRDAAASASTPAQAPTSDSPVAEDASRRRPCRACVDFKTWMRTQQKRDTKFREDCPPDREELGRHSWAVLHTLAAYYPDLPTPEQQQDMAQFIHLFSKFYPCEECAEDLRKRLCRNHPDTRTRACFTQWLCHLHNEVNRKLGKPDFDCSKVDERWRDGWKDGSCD
ZTA counter: ZTA (EBV) inhibition in EBNA-1 counter-screen; AID 2234; actives 0.15% (n = 320,000); ZTA-DNA binding, fluorescence polarization; P03206; inhibition, % at 11 µM; in the data active = inhibition above about 33%
Target sequence (P03206 whole entry, looked up): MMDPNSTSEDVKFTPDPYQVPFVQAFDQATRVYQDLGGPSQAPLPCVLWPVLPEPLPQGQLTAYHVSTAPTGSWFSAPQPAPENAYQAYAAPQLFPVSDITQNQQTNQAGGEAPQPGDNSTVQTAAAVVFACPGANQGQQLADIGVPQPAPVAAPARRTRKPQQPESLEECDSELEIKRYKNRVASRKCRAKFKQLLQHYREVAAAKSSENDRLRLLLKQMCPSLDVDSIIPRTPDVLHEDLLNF
EBNA-1 inh: blocks EBNA-1 binding to DNA | EBNA-1 DNA binding, fluorescence polarization | inhibition, % at 14.8 µM | actives 0.34% (n = 300,000); in the data active = inhibition above about 28%
EBNA-1 inh conf: EBNA-1 (EBV) inhibition, confirmation | shares compounds with EBNA-1 inh | Recombinant EBNA-1 DBD, Cy5-DNA fluorescence polarization | inhibition, % at 14.8 µM | actives 35% (n = 830) | AID 2292;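 active = mean inhibition across replicates above a set limit taken from the earlier primary screen, cut at about 28% in these data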
ZTA DNA inh trip: blocks Epstein-Barr virus ZTA in triplicate, EBNA-1 counter-screen. shares compounds with EBNA-1 inh. Zta-ZRE DNA binding, Cy5 fluorescence polarization. inhibition, % at 11.1 µM. 830 tested, under 10 active;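 active = mean inhibition over triplicates above a set limit taken from the primary EBNA-1 screen, cut at about 37% in these data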;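 note: purified full length Zta protein with Cy5 labeled ZRE DNA probe; inhibitors lower polarization by freeing the labeled DNA probe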
Hits are given with their value; - = inactive; . = not tested or not shown. Most compounds without a hit are left out; they make up all but 5.2% or so of the library.

SMILES | HCV NS3 hel inh | HCV core dimer | M18AAP inhibitor | ALR H2O2 inh | ZTA counter | EBNA-1 inh | EBNA-1 inh conf | ZTA DNA inh trip
COc1cc(C(C)=O)ccc1Oc1ncnc2c1cnn2-c1ccc(F)cc1 | - | - | - | - | - | - | . | .
COc1ccccc1N(C)S(=O)(=O)c1ccc(C(=O)NC2=NCCS2)cc1 | - | - | - | - | - | 45 | - | -
CCOc1ccc(CN(C)C(=O)[C@H](C)NC(=O)c2ccco2)cc1OC | - | - | - | - | - | - | . | .
CC1CC(C)CN(C(=O)c2ccc3nc[nH]c3c2)C1 (centres undefined) | - | - | - | - | - | - | . | .
CCOC(=O)c1sc(NC(=O)COc2ccc3c(c2)OCO3)nc1C | - | - | - | - | - | 65 | 124 | -
Cc1ccc(S(=O)(=O)N(CC(=O)N/N=C\c2cccs2)c2cccc3cccnc23)cc1 | - | - | - | . | - | 32 | 28 | -
Nc1c(Cl)ncnc1NCc1cccnc1 | - | - | - | - | - | - | . | .
CC(NC(=O)COc1ccc(/C=N/NC(=O)C(=O)Nc2ccccc2Br)cc1)c1ccccc1 (centres undefined) | - | - | - | - | - | 34 | 50 | -
CC(=O)Nc1ccc(C2NC(=O)CCC2[N+](=O)[O-])cc1 (centres undefined) | - | - | - | - | - | - | . | .
O=C(/C=C/c1cccnc1)c1ccc(O)cc1 | - | - | - | - | - | - | . | .
Cc1ccc(C(=O)CSc2nnc(-c3c[nH]c4ccccc34)o2)cc1 | - | - | - | - | - | 29 | - | -
Cc1ccc(Nc2nc(NCC3CCCO3)nc(N)c2[N+](=O)[O-])cc1C (centres undefined) | - | - | - | - | - | 122 | 110 | -
COc1ccc(NC(=O)CSc2nncs2)cc1S(=O)(=O)N1CCCCC1 | . | . | . | - | . | . | . | .
Cc1ccc(S(=O)(=O)/N=C(\N)Nc2nc(C)c3cc(C)c(C)cc3n2)cc1 | - | - | - | - | - | 38.2 | - | -
Cc1cccc(NC(=O)CN2C(=O)S/C(=C\c3cc(C)n(C)c3C)C2=O)c1 | - | - | - | . | - | 30 | - | -
CCc1ccc(-n2c(SCC(=O)NC3CCS(=O)(=O)C3)nc3ccccc3c2=O)cc1 (centres undefined) | . | . | . | - | - | . | . | .
COc1ccc(S(=O)(=O)Nc2cccc(S(=O)(=O)N3CCCCCC3)c2)cc1 | - | - | - | - | - | - | . | .
COc1ccc(/C=N/NC(=O)CNC(=O)c2ccc3c(c2)OCCO3)cc1OC | - | - | - | - | - | - | . | .
Cc1ccc(N(Cc2ccc(C(=O)NC3CCCCC3)cc2)S(C)(=O)=O)cc1C | - | - | - | - | - | 30.9 | 34.2 | -
N/C(=N\N=C\c1cccc(O)c1)c1nonc1N | - | - | - | - | - | - | . | .
O=C(NCCCCCCNC(=O)c1ccc(Br)s1)c1ccc(Br)s1 | - | - | - | . | - | 53 | - | -
N#C/C(=N\Nc1cccc(C(F)(F)F)c1)C(=O)c1csc(-c2cccnc2)n1 | - | - | - | 97 | - | 50 | - | -
O=C(O)c1cc(N/N=C/c2c[nH]c3ccccc23)ccc1Cl | - | - | - | - | - | - | . | .
Cc1ccc2nc(SCC(=O)Nc3ccc(F)c([N+](=O)[O-])c3)[nH]c2c1 | - | - | - | . | - | - | . | .
COC(=O)Cc1c(C)c2ccc(OC3CCCCC3=O)c(C)c2oc1=O (centres undefined) | - | - | - | - | - | 125.4 | - | -
CC(=O)C1=C(O)C(=O)N(CCCn2ccnc2)C1c1ccc(Br)cc1 (centres undefined) | - | - | - | - | - | 39.7 | - | -
COc1cc(NC(=O)c2ccc(C)c([N+](=O)[O-])c2)ccc1NC(=O)c1ccco1 | - | - | - | - | - | 51.0 | - | -
CCCCNC(=O)CSc1nc2cc3c(cc2c(=O)n1CCC(=O)NCCc1ccc(OC)c(OC)c1)OCO3 | - | - | - | . | - | - | . | .

Screens from PubChem BioAssay.
